Measurements taken from ChEMBL document CHEMBL3124798, “Convenient one-pot synthesis, anti-mycobacterial and anticancer activities of novel benzoxepinoisoxazolones and pyrazolones” (Eur J Med Chem, 2014).
≈ marks a conversion by molar mass, not a printed value. Calls of active or inactive are those of the source. No cut-off for these calls is given here.

Experiments:
A549 = assay: Cytotoxicity against human A549 cells after 48 hrs by MTT assay; type: functional, cell-based
In short: (§1)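 Cells taken from T75 flasks/90 mm dishes when sub-confluent, trypsinized and seeded at 5000–10000 cells/well according to doubling time. Test compounds added after 18 h at four concentrations, in triplicate wells. Incubation 48 h, then MTT (5 mg/mL) for 60 min at 37 °C and the bound dye solubilized. Percent growth taken against control wells. IC50 read from dose-response curves; three independent experiments, mean ± SD.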

HeLa [1] = assay: Cytotoxicity against human HeLa cells after 48 hrs by MTT assay; type: functional, cell-based; in short: as §1
HEK293 = assay: Cytotoxicity against HEK293 cells after 48 hrs by MTT assay; type: cell-based, Homo sapiens; in short: as §1
[2] = system: Mycolicibacterium smegmatis; assay: Antimycobacterial activity against Mycobacterium smegmatis MC2 155 ATCC 14468 after 32 hrs by broth microdilution method; type: functional
In short: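 M. smegmatis MC² 155 grown overnight to mid-log in Middlebrook 7H9 (0.2% glycerol, 0.1% Tween-80, 10% ADS) at 37 °C, subcultured to OD600 ≈0.3, then diluted 1:1000 into 96-well plates. Final compound levels were […]. Incubated 32 h at 37 °C, turbidity read at OD600, triplicates. GI50 was derived from % growth inhibition. INH/rifampicin positive controls, DMSO and medium-only controls.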

DU-145 = assay: Cytotoxicity against human DU145 cells after 48 hrs by MTT assay; type: functional, cell-based; in short: as §1
HeLa [3] = assay: Induction of apoptosis in human HeLa cells assessed as activation of caspase-9 using Ac-DEVD-AMC as substrate at 10 to 25 uM after 48 hrs by fluorescence assay relative to control; type: functional
HeLa [4] = assay: Induction of apoptosis in human HeLa cells assessed as activation of caspase-3 using Ac-DEVD-AMC as substrate at 10 to 25 uM after 48 hrs by fluorescence assay relative to control; type: functional
In short: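 HeLa cells treated 48 h with compound or DMSO, then lysed in 50 mM HEPES, 5 mM CHAPS, 5 mM DTT, pH 7.5. Lysate incubated with Ac-DEVD-AMC in 20 mM HEPES pH 7.5, 0.1% CHAPS, 2 mM EDTA, 5 mM DTT for 2 h at 37 °C. AMC read at ex/em 380/460 nm and normalized to Bradford protein. Activity expressed as treated relative to mock-treated. Doxorubicin used as positive control.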

HeLa [5] = assay: Ratio of IC50 for HEK293 cells to IC50 for human HeLa cells
[6] = Homo sapiens, A549, 48 h, read-out: IC50
[7] = Homo sapiens, DU-145, 48 h, read-out: IC50
[8] = Homo sapiens, HeLa, 48 h, read-out: IC50
[9] = Homo sapiens, HEK293, 48 h, read-out: IC50

Structure (SMILES)	IC50 (A549; [6])	IC50 (HeLa [1]; hela)	IC50 (HEK293; hek293)	GI50 [2]	IC50 (DU-145; [7])	fold change (FC) (HeLa [3])	fold change (FC) (HeLa [4])	IC50 (HeLa [1]; [8])	Ratio IC50 (HeLa [5])	IC50 (HEK293; [9])	GI50 ([2]; MC2 155 ATCC 14468, 32 h)	IC50 (A549; a549)	IC50 (DU-145; du-145)
O=C1C2=Cc3ccccc3OCC2=NN1c1ccc(Cl)cc1	215 µM	Not Active	Not Active	inactive	89.4 µM								
O=C1ON=C2COc3ccc(Br)cc3C=C12	49.1 µM				28.8 µM	20	<=40	10.1 µM	4	48.2 µM	28.5 µg/mL (≈ 102 µM)		
O=C1C2=Cc3cc(Br)ccc3OCC2=NN1c1ccc(Br)cc1		Not Active	Not Active	inactive								Not Active	Not Active
COc1ccc2c(c1)C=C1C(=O)N(c3ccc(Br)cc3)N=C1CO2	33.3 µM			inactive				180 µM		161 µM			Not Active
Cc1cccc(N2N=C3COc4ccccc4C=C3C2=O)c1		Not Active	Not Active	inactive								Not Active	Not Active
O=C1ON=C2COc3ccc(-c4ccccc4)cc3C=C12	29.7 µM				28.9 µM	20	<=40	9.03 µM	4	39.2 µM	9.1 µg/mL (≈ 32.8 µM)		
O=C1C2=Cc3ccccc3OCC2=NN1c1ccccc1		Not Active	Not Active								23.2 µg/mL (≈ 83.9 µM)	Not Active	Not Active
Cc1ccc(N2N=C3COc4ccc(-c5ccccc5)cc4C=C3C2=O)cc1					78.2 µM			185 µM		149 µM	34 µg/mL (≈ 92.8 µM)	Not Active	
O=C1C2=Cc3cc(-c4ccccc4)ccc3OCC2=NN1c1ccc(Br)cc1	118 µM	Not Active	Not Active	inactive	140 µM								
Cc1ccc(N2N=C3COc4ccccc4C=C3C2=O)cc1C	84.3 µM	Not Active	Not Active								19.4 µg/mL (≈ 63.6 µM)		Not Active
O=C1C2=Cc3ccccc3OCC2=NN1c1ccc(F)cc1		Not Active	Not Active								38.7 µg/mL (≈ 132 µM)	Not Active	Not Active
NNC(=O)c1ccncc1 [ISONIAZID]											7.94 µg/mL (≈ 57.9 µM)		
O=C1C2=Cc3cc(-c4ccccc4)ccc3OCC2=NN1c1ccccc1	117 µM	Not Active	Not Active	inactive									Not Active
Cc1ccc(N2N=C3COc4ccccc4C=C3C2=O)cc1		Not Active	Not Active		152 µM						49.3 µg/mL (≈ 170 µM)	Not Active	
COc1cccc2c1C(=O)c1c(O)c3c(c(O)c1C2=O)C[C@@](O)(C(=O)CO)C[C@@H]3O[C@H]1C[C@H](N)[C@H](O)[C@H](C)O1 [DOXORUBICIN]	7.47 µM				8.19 µM			6.94 µM		7.41 µM			
Cc1ccccc1N1N=C2COc3ccccc3C=C2C1=O				inactive	63.9 µM			109 µM		154 µM		Not Active	
O=C1ON=C2COc3ccccc3C=C12			Not Active		84.8 µM			85 µM			21.4 µg/mL (≈ 106 µM)	Not Active	
O=C1C2=Cc3ccccc3OCC2=NN1c1ccc(Br)cc1		Not Active	Not Active	inactive	117 µM							Not Active	
COc1ccc(N2N=C3COc4ccccc4C=C3C2=O)cc1	133 µM		Not Active	inactive	67.5 µM			166 µM					
COc1ccc2c(c1)C=C1C(=O)ON=C1CO2	46.5 µM			inactive	33.6 µM	20	<=40	10.1 µM	4	47.7 µM			
O=C1C2=Cc3ccccc3OCC2=NN1c1cccc(Cl)c1	244 µM	Not Active	Not Active	inactive									Not Active
COc1ccc2c(c1)C=C1C(=O)N(c3ccccc3)N=C1CO2			Not Active					167 µM			15.7 µg/mL (≈ 51.1 µM)	Not Active	Not Active
O=C1C2=Cc3ccccc3OCC2=NN1c1cccc(F)c1	179 µM		Not Active	inactive	97 µM			190 µM					
COc1ccc2c(c1)C=C1C(=O)N(c3ccc(C)cc3)N=C1CO2	199 µM			inactive	117 µM			129 µM		138 µM			
CO[C@H]1/C=C/O[C@@]2(C)Oc3c(C)c(O)c4c(O)c(c(/C=N/N5CCN(C)CC5)c(O)c4c3C2=O)NC(=O)/C(C)=C\C=C\[C@H](C)[C@H](O)[C@@H](C)[C@@H](O)[C@@H](C)[C@H](OC(C)=O)[C@@H]1C [RIFAMPIN]											1.04 µg/mL (≈ 1.26 µM)		
O=C1C2=Cc3cc(Br)ccc3OCC2=NN1c1ccccc1		Not Active	Not Active		123 µM						11.9 µg/mL (≈ 33.5 µM)	Not Active	
Cc1ccc(N2N=C3COc4ccc(Br)cc4C=C3C2=O)cc1	163 µM	Not Active	Not Active								42.4 µg/mL (≈ 115 µM)		Not Active
